Series [1] is described as follows: Cmax in rat at 10 mg/kg, po. It counts as ADME, organism-based. Also on record: dose 10 mg/kg, route oral. The following applies: in vivo.
Series [2] in a line: AUC in rat at 10 mg/kg, po. The series is classed as ADME, organism-based. Also on record: dose 10 mg/kg, route oral. The following applies: plasma.
Series [3] can be described thus: Volume of distribution at steady state in rat at 4 mg/kg, iv. The series is classed as ADME, organism-based. Also on record: dose 4 mg/kg, route intravenous. Particulars: in vivo, read-out: Vdss. In short, it runs like this: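 Rats received intravenous dosing in a vehicle of 70% PEG-400.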
For a further series, the system named is Liver. The experiment in a line: Liver-to-plasma partition coefficient in rat.
Series [4] can be described thus: Drug uptake in rat liver after 8 hrs. Particulars: read-out: Drug uptake. It counts as ADME, tissue-based.
Series [5] is described as follows: Oral bioavailability in rat at 10 mg/kg. It counts as ADME, organism-based. Particulars: in vivo. Put shortly:
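Bioavailability was derived from rat oral dosing in 1% N-methyl-2-pyrrolidone, 0.5% Methocel and 0.3% Tween-80, compared with intravenous dosing in a 70% PEG-400-based vehicle.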

Bounds are passed on as bounds.

Results on four compounds are retold here after ChEMBL document CHEMBL3120126, “Discovery of hepatitis C virus NS3-4A protease inhibitors with improved barrier to resistance and favorable liver distribution” (J Med Chem, 2014).

Usually Cmax stands for the highest concentration seen after dosing. What is called AUC is the area under the concentration-time curve, a measure of exposure. Low values mean less exposure, high ones more exposure. As a reminder, the Kp is the ratio of the level in a tissue or fluid to that in plasma or blood. The term bioavailability denotes dose-corrected exposure relative to a reference, in per cent. A lower bioavailability goes with poor availability. Turning to `COc1ccc2c(O[C@@H]3C[C@H]4C(=O)N[C@]5(C(=O)NS(=O)(=O)C6CC6)C[C@H]5/C=C\CCCCC[C@H](NC(=O)c5ccn(CC(F)F)n5)C(=O)N4C3)cc(OC(C)C)nc2c1C`, the Cmax in series [1] amounted to 0.3 µM. Moreover, in series [2], the AUC is 0.36 µM·h. In addition, the Vd in series [3] turned out to be 0.86 L/kg. Besides, the Kp in the series on Liver is reported as 323. For the same compound, the concentration at 8 h in series [4] was 6.5 µM. This compound showed a bioavailability in series [5] of 6.1%.

Compound `COc1ccc2c(O[C@@H]3C[C@H]4C(=O)N[C@]5(C(=O)NS(=O)(=O)C6(C)CC6)C[C@H]5/C=C\CCCCC[C@H](NC(=O)c5cnn(C)n5)C(=O)N4C3)cc(OC(C)C)nc2c1C` gave a Cmax in series [1] of 0.87 µM. Moreover, the area under the curve (AUC) in series [2] turned out to be 1.4 µM·h. The Vd in series [3] was determined as 2 L/kg. For the same compound, the partition ratio (Kp) in the series with Liver is greater than 1500. Besides, in series [4], the concentration at 8 h amounted to 73 µM. In series [5], this compound gave a bioavailability of 16%.

In series [1], `COc1ccc2c(O[C@@H]3C[C@H]4C(=O)N[C@]5(C(=O)NS(=O)(=O)C6(C)CC6)C[C@H]5/C=C\CCCCC[C@H](NC(=O)c5ccn(C)n5)C(=O)N4C3)cc(OC(C)C)nc2c1C` showed a peak concentration (Cmax) of 1.3 µM. Besides, the exposure (AUC) in series [2] came to 1.4 µM·h. Besides, in series [3], the Vd was 0.97 L/kg. The compound also registered a partition ratio (Kp) with Liver greater than 1500. Besides, in series [4], the concentration at 8 h was determined as 56 µM. This compound displayed a bioavailability in series [5] of 14%.

In series [1], `COc1ccc2c(O[C@@H]3C[C@H]4C(=O)N[C@]5(C(=O)NS(=O)(=O)C6CC6)C[C@H]5/C=C\CCCCC[C@H](NC(=O)c5ccn(CC(F)(F)F)n5)C(=O)N4C3)cc(OC(C)C)nc2c1C` showed a Cmax of 0.88 µM. In addition, in series [2], the AUC came out at 1.3 µM·h. Besides, the Vd in series [3] turned out to be 3.3 L/kg. This compound registered a concentration ratio (Kp) with Liver of 360. Also, the concentration at 8 h in series [4] was found to be 11 µM. Further, in series [5], the bioavailability was 11%.
